For experiment [1], the species on record is Homo sapiens. The experiment is described as follows: Inhibition of human TOP1B G363C mutant expressed in Saccharomyces cerevisiae EKY3 lacking top1 assessed as reduction in yeast growth at 1 to 30 uM. The method, boiled down:
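Human Top1 G363C mutant (glycine 363 to cysteine, camptothecin-resistant) expressed from plasmids under the Gal-1–10 promoter in S. cerevisiae EKY3, which lacks the endogenous enzyme. Yeast growth sensitivity read at a range of compound concentrations. Controls were untreated cells and DMSO vehicle.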

Experiment [2] deals with T1, DNA topoisomerase 1 (Homo sapiens) (UniProt P11387).
T1 sequence (whole entry): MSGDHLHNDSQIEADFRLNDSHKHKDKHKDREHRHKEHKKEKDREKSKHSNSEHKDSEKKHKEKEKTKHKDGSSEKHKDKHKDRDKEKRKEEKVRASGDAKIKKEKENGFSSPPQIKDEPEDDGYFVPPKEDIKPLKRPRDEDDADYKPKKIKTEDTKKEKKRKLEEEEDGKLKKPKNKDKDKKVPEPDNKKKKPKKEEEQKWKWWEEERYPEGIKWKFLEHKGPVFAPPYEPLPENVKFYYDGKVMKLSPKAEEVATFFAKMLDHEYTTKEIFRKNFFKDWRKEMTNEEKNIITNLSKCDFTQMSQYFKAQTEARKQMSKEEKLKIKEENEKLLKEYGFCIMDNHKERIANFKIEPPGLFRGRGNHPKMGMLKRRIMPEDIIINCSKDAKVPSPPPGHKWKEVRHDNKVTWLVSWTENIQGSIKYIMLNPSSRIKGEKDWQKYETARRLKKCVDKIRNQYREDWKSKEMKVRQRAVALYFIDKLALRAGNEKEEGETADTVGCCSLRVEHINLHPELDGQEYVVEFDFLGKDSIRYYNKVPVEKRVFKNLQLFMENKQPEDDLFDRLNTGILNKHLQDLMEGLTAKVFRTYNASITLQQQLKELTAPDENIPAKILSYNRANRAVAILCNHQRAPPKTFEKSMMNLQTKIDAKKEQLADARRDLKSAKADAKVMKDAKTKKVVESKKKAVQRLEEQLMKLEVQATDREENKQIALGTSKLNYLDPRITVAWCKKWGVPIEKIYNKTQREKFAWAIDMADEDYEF
The experiment is described as follows: Inhibition of human TOP1B expressed in Saccharomyces cerevisiae EKY3 lacking top1 assessed as reduction in yeast cell growth at 10 uM. The method, boiled down:
(§1)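 Wild-type human Top1 overexpressed from plasmids under the Gal-1–10 promoter in S. cerevisiae EKY3, which lacks the endogenous enzyme. Yeast growth sensitivity scored across compound concentrations. Controls were untreated cells and DMSO vehicle.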

Experiment [3] deals with T1, DNA topoisomerase 1 (Homo sapiens). The experiment is described as follows: Inhibition of human TOP1B expressed in Saccharomyces cerevisiae EKY3 lacking top1 assessed as induction of cell cycle defect at 30 uM measured after 24 hrs.
Experiment [4] shares this target. In words: Inhibition of human TOP1B-medaited negatively supercoiled pBlue-Script KSII(+) DNA relaxation at 0.3 to 30 uM by ethidium bromide staining based gel electrophoresis method.
The target is the same in experiment [5]. In words: Inhibition of human TOP1B expressed in Saccharomyces cerevisiae EKY3 lacking top1 assessed as reduction in yeast cell growth at 30 uM. An outline of the steps:
as §1

The subject of experiment [6] is RPMI-7951. In words: Cytotoxicity against human RPMI7951 cells assessed as reduction in cell viability measured after 24 hrs by MTT assay. Format: functional, cell-based. The conditions noted are these: RPMI-7951, 24 h.
The nature of experiment [7]: Cytotoxicity against human C3PV cells assessed as reduction in cell viability measured after 24 hrs by MTT assay. Type of experiment: cell-based.
For experiment [8], the system named is SK-MEL-24. In words: Cytotoxicity against human SK-MEL-24 cells assessed as reduction in cell viability measured after 24 hrs by MTT assay. Format: functional, cell-based. The conditions noted are these: SK-MEL-24, 24 h.
Experiment [9] addresses T1, DNA topoisomerase 1 (Homo sapiens). In words: Inhibition of human TOP1B expressed in Saccharomyces cerevisiae EKY3 lacking top1 assessed as reduction in yeast cell growth at 1 to 30 uM. The method, boiled down:
as §1

For experiment [10] the target is unchanged. The experiment is described as follows: Inhibition of human TOP1B-medaited negatively supercoiled pBlue-Script KSII(+) DNA relaxation at 300 nM by ethidium bromide staining based gel electrophoresis method.
The target is the same in experiment [11]. In words: Inhibition of human TOP1B expressed in Saccharomyces cerevisiae EKY3 lacking top1 assessed as reduction in yeast growth at 3 uM. The method, boiled down:
as §1

Experimental findings from ChEMBL document CHEMBL4613320, “Artemisinin Derivatives with Antimelanoma Activity Show Inhibitory Effect against Human DNA Topoisomerase 1” (ACS Med Chem Lett, 2020) are described below.

The source made the active and inactive calls. The calls are words filed in the database; no cut-off is given here.

As for `C[C@H]1[C@H](OC(=O)CCC(=O)OCCc2ccc(O)cc2)O[C@@H]2O[C@]3(C)CC[C@H]4[C@H](C)CC[C@@H]1[C@@]24OO3`, the inhibition result in experiment [1] is “inactive”. Also, the inhibition result in experiment [2], in experiment [3] and in [4] was “Active” each time.

As to `C[C@H]1[C@H](OC(=O)CCC(=O)Oc2ccc(CCO)cc2)O[C@@H]2O[C@]3(C)CC[C@H]4[C@H](C)CC[C@@H]1[C@@]24OO3`, in experiment [1], the inhibition entry is “inactive”. Moreover, the inhibition result in experiment [2] and in [4] was “Active” in each case.

Take `COc1cc(/C=C/C(=O)CC(=O)/C=C/c2ccc(OC(=O)CCC(=O)O[C@@H]3O[C@@H]4O[C@]5(C)CC[C@H]6[C@H](C)CC[C@@H]([C@H]3C)[C@@]46OO5)c(OC)c2)ccc1O`: the inhibition entry in experiment [4] and in experiment [5] was “Active” each time.

For orientation: IC50 means the concentration needed to halve the response being measured. Regarding `CCc1c2c(nc3ccc(O)cc13)-c1cc3c(c(=O)n1C2)COC(=O)[C@]3(O)CC` [7-ETHYL-10-HYDROXYCAMPTOTHECIN], the IC50 in [6] was 260 nM; in experiment [7], 510 nM; in experiment [8], 480 nM.

As for `C[C@H]1[C@H](OCCc2ccc(O)cc2)O[C@@H]2O[C@]3(C)CC[C@H]4[C@H](C)CC[C@@H]1[C@@]24OO3`, the inhibition result in experiment [5] was “Active”.

For the molecule `CC(=O)O[C@H]1C(=O)[C@@]2(C)[C@H]([C@H](OC(=O)c3ccccc3)[C@]3(O)C[C@H](OC(=O)[C@H](O)[C@@H](NC(=O)c4ccccc4)c4ccccc4)C(C)=C1C3(C)C)[C@]1(OC(C)=O)CO[C@@H]1C[C@@H]2O` [PACLITAXEL], the IC50 in [6] came to 13 nM; in experiment [7], 78900 nM; in experiment [8], 4730 nM.

Take `C[C@H]1[C@H](OC(=O)CCC(=O)O)O[C@@H]2O[C@@]3(C)CC[C@H]4[C@H](C)CC[C@@H]1[C@@]24OO3`: the inhibition entry in experiment [4] is “Active”. In addition, the inhibition result in experiment [5] was “inactive”.

As for `CC[C@@]1(OC(=O)CCC(=O)O[C@@H]2O[C@@H]3O[C@]4(C)CC[C@H]5[C@H](C)CC[C@@H]([C@H]2C)[C@@]35OO4)C(=O)OCc2c1cc1n(c2=O)Cc2cc3ccccc3nc2-1`, the IC50 in experiment [6] was determined as 17300 nM; in experiment [7], 300 nM; in experiment [8], 850 nM. Moreover, the inhibition result in experiment [4] and in [9] was “Active” each time.

On to `CCc1c2c(nc3ccc(OC(=O)CCC(=O)O[C@@H]4O[C@@H]5O[C@]6(C)CC[C@H]7[C@H](C)CC[C@@H]([C@H]4C)[C@@]57OO6)cc13)-c1cc3c(c(=O)n1C2)COC(=O)[C@]3(O)CC`, for which the IC50 was 50 nM in experiment [6], 3200 nM in experiment [7] and 320 nM in experiment [8]. Also, the inhibition entry in [10], in experiment [1] and in [11] was “Active” each time.

With `CC[C@@]1(O)C(=O)OCc2c1cc1n(c2=O)Cc2cc3ccccc3nc2-1` [CAMPTOTHECIN], the IC50 in [6] worked out at 220 nM; in [7], 450 nM; in experiment [8], 460 nM.

For `C=C(C)[C@H]1CC=C(COC(=O)CCC(=O)O[C@@H]2O[C@@H]3O[C@@]4(C)CC[C@H]5[C@H](C)CC[C@@H]([C@H]2C)[C@@]35OO4)CC1`, the inhibition result in experiment [9] was “inactive”.

For `C[C@@H]1CC[C@H]2[C@@H](C)C(=O)O[C@@H]3O[C@@]4(C)CC[C@@H]1[C@]32OO4`, the inhibition result in experiment [9] was “inactive”.

`C[C@H]1[C@H](O)O[C@@H]2O[C@@]3(C)CC[C@H]4[C@H](C)CC[C@@H]1[C@@]24OO3`: the inhibition entry in experiment [5] was “inactive”.

With `COc1cc(/C=C/C(=O)CC(=O)/C=C/c2ccc(OC(=O)CCC(=O)O[C@@H]3O[C@@H]4O[C@]5(C)CC[C@H]6[C@H](C)CC[C@@H]([C@H]3C)[C@@]46OO5)cc2)ccc1OC(=O)CCC(=O)O[C@@H]1O[C@@H]2O[C@]3(C)CC[C@H]4[C@H](C)CC[C@@H]([C@H]1C)[C@@]24OO3`, the inhibition result in [9] is “inactive”.
